PABP FP inh – blocks human PABP binding to poly(A) RNA | P11940 | fluorescence polarization | calls only at 35 µM | 290,000 tested, 1% active | AID 2014;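 note: calls also rest on retests at 20 µM and on dose response follow-up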
eIF4H FP inh – inhibitors of RNA binding by human eIF4H. Q15056. eIF4H fluorescence polarization binding assay. inhibition, % at 35 µM. 290,000 tested, 0.94% active;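 note: calls also rest on retests at 20 µM and on dose response follow-up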
VIM-2 inh – blocks Pseudomonas aeruginosa VIM-2 metallo-beta-lactamase | purified VIM-2, nitrocefin hydrolysis, epi-absorbance fluorescence | AID 1527 | inhibition, % at 5.6 µM | 290,000 tested, 0.89% active;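 active = inhibition above the mean of all tested compounds plus 3 SD, cutoff set per screening run, cut at about 7.5% in these data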;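 note: red hydrolysis product quenches plate fluorescence so inhibitors raise well fluorescence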
PABP1 MLLE inh – blocks PAM2 peptide binding to the PABP1 MLLE domain; P11940; GST-MLLE / FITC-PAM2 fluorescence polarization; inhibition, % at 20 µM; 360,000 tested, 0.36% active; AID 588489; in the data active = inhibition above about 35%, passing the limit was not always enough
IMP-1 inh-1 – inhibitors of Pseudomonas aeruginosa IMP-1 metallo-beta-lactamase. inhibition, % at 5.6 µM. purified IMP-1, nitrocefin hydrolysis, epi-absorbance fluorescence. AID 1556. 290,000 tested, 0.45% active;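 active = inhibition above the mean plus 3 SD of all compounds in the same screening run, cut at about 4.5% in these data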
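System: purified recombinant IMP-1 beta-lactamase. Medium: Zinc- and detergent-supplemented HEPES buffer, pH 7.1. Compound: one 5.6 µM dose […]. Schedule: 15 min preincubation plus 25 min reaction at 25 °C. Technique: Epi-absorbance fluorescence, 480 nm excitation, 530 nm emission.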
IMP-1 inh-2 – selectivity counter-screen for VIM-2 inhibitors: IMP-1 metallo-beta-lactamase inhibitors. shares compounds with VIM-2 inh. purified IMP-1, nitrocefin hydrolysis, epi-absorbance fluorescence. inhibition, % at 5.6 µM. 1,300 tested, under 10 active. AID 1856
VIM-2 FRET ctr – inhibits VIM-2 in FRET assay to exclude epi-absorbance artifacts | 1,300 tested, 23% active | AID 1857 | shares compounds with VIM-2 inh | purified VIM-2, CCF2 FRET substrate hydrolysis | inhibition, % at 5.6 µM;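 active = inhibition above the mean of all tested compounds plus 3 SD, cut at about 19% in these data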
TEM-1 counter – TEM-1 inhibition, counter-screen for VIM-2 inhibitors | AID 1866 | Purified TEM-1, nitrocefin hydrolysis, epi-absorbance fluorescence | inhibition, % at 5.6 µM | shares compounds with VIM-2 inh | 1,300 tested, 3% active;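 active = inhibition above that campaign's mean inhibition plus 3 SD, cut at about 0.46% in these data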
Target sequence (P62593 whole entry, looked up): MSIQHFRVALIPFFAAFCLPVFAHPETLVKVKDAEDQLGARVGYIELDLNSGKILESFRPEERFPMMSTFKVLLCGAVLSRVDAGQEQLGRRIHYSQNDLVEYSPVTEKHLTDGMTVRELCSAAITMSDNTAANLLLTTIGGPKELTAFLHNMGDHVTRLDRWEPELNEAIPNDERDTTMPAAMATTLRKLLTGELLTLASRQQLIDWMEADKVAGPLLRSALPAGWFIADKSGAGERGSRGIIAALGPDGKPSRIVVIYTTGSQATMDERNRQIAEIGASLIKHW
VIM-2 confirm 2 – confirmation of P. aeruginosa VIM-2 metallo-beta-lactamase inhibitors. shares compounds with VIM-2 inh. purified VIM-2, nitrocefin hydrolysis, epi-absorbance. inhibition, % at 5.6 µM. 1,300 tested, 96% active. AID 2187;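 active = inhibition of the VIM-2 beta-lactamase enzyme above about 11% from the earlier first-round screen, limit read from the data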
Numbers stand for hits; 0 = inactive; ? = inconclusive; - = no result shown; + = active, no number. Rows were chosen to be rich in hits. Some 2.2% of all compounds tested hit in one or more screens of this group. Unless noted, the rule behind the calls is not given here.

SMILES	PABP FP inh	eIF4H FP inh	VIM-2 inh	PABP1 MLLE inh	IMP-1 inh-1	IMP-1 inh-2	VIM-2 FRET ctr	TEM-1 counter	VIM-2 confirm 2
CCc1cc(=O)oc2cc(C)cc(OCC(=O)NCCN3CCOCC3)c12	0	0	0	0	0	-	-	-	-
CC1=C(C(=O)O)N2C(=O)C(NC(=O)c3nn(C)cc3[N+](=O)[O-])C2SC1 (stereo not drawn)	0	0	15.4	0	0	0	33.4	0	21.1
CC1CCCN(C(=O)COC(=O)Cc2c(F)cccc2Cl)C1 (stereo not drawn)	0	0	0	0	0	-	-	-	-
CN1CCN(CC(=O)Nc2cc(N(C)C)nc3ccccc23)CC1	0	0	19	0	0	0	0	0	38
CN(C)S(=O)(=O)c1cccc(NC(=S)N/N=C/c2cccc(O)c2)c1	0	0	18.1	0	0	0	0	0	14.1
Cn1nccc1C(=O)NC1CCCc2c1cnn2-c1ccc(C(C)(C)C)cc1 (stereo not drawn)	0	0	0	0	0	-	-	-	-
CCC1CCCCN1CCCNC(=O)c1ccc2nc(N3CCC(C)CC3)sc2c1 (stereo not drawn)	0	0	0	0	0	-	-	-	-
Cc1ccc(C)c(NC(=S)NNC(=O)c2csc3c2CCCC3)c1	0	0	0	0	0	-	-	-	-
O=C(COC(=O)c1ccc(O)cc1O)Nc1cc(-c2ccccc2)nn1-c1ccccc1	-	-	-	0	-	-	-	-	-
CCn1c(SCC(=O)N/N=C/c2c[nH]c3ccccc23)nnc1-c1ccc(C)cc1	0	0	0	0	0	-	-	-	-
CCN(CC)CCn1c2ccc(F)cc2c2nc(C)sc21	0	0	0	0	0	-	-	-	-
NC(=O)c1cnn2c(C(F)(F)F)cc(-c3ccccc3)nc12	0	0	0	0	0	-	-	-	-
Cc1c(OCC(=O)NCc2cccnc2)ccc2c3c(c(=O)oc12)CCCC3	0	0	17	0	0	0	0	0	26
CC(C(=O)NCc1cccc(Cl)c1)N1C(=O)c2ccccc2C1=O (stereo not drawn)	0	0	0	0	0	-	-	-	-
Cc1cc(NCCCn2ccnc2)n2nc(-c3ccc(Cl)cc3)cc2n1	0	0	38	0	0	0	0	0	47
Cc1c(OCC(=O)N(C)c2ccccc2)ccc2c3c(c(=O)oc12)CCC3	0	0	20	0	0	0	0	0	29
C=C(C)Cc1c(C)c(C#N)c2nc3ccccc3n2c1NCCCN(C)C	0	0	29.3	0	0	0	0	0	45.1
CCc1cc(=O)oc2c(CNCc3c(F)cccc3Cl)c(O)ccc12	0	0	0	0	0	-	-	-	-
CCc1c(C)c(C#N)c2nc3ccccc3n2c1NCCN(C)C	0	0	0	0	0	-	-	-	-
CNC(=O)/C(C#N)=C\c1ccc(CNS(=O)(=O)c2ccccc2)o1	0	0	0	0	0	-	-	-	-
CCn1c2ccccc2c2nnc(SCCN3CCCCC3)nc21	0	0	19	0	0	0	0	0	22
CSc1nnc2c3cc(F)ccc3n(C)c2n1	0	0	14	0	0	0	0	0	24
CN(C)CCNC(=O)c1cc2c(=O)n(C)c3ccccc3c2n1C	0	0	17.4	0	0	0	0	0	28.0
COc1ccc(-n2c(=S)[nH]c3ccccc3c2=S)cc1	0	0	14	0	0	0	27	0	19
Cc1ccc2nc(-c3ccc(O)cc3)oc2c1	0	0	0	0	0	-	-	-	-
SMILES	PABP FP inh	eIF4H FP inh	VIM-2 inh	PABP1 MLLE inh	IMP-1 inh-1	IMP-1 inh-2	VIM-2 FRET ctr	TEM-1 counter	VIM-2 confirm 2
C=CCOC(=O)C1=C(C)OC(N)=C(C#N)C1c1ccc2c(c1)OCO2 (stereo not drawn)	0	0	0	0	0	-	-	-	-
CCc1ccc(/C=N/Nc2ncnc3nc[nH]c23)cc1	0	0	15	0	0	0	0	0	43
Cc1cc(C(=O)NP(=O)(N2CC(C)OC(C)C2)N2CC(C)OC(C)C2)c(C)n1C1CC1 (stereo not drawn)	0	0	0	0	0	-	-	-	-
O=C(Cc1cccs1)N/N=C/c1ccco1	0	0	0	0	0	-	-	-	-
CCCn1c(=O)c(C(=O)NCCc2ccc(OC)cc2)c(O)c2ccccc21	0	0	0	0	0	-	-	-	-
Oc1ccc(-c2n[nH]c(=S)n2-c2ccc3c(c2)OCCO3)c(O)c1	0	0	16.9	0	0	0	35.5	0	18.9
Clc1cccc(-c2ccc(/C=N/n3cnnc3)o2)c1	0	0	18.7	0	0	0	0	1.9	33.3
CN1CCN(CCNC(=O)c2cc3c(=O)n(C)c4ccccc4c3n2C)CC1	0	0	21.4	0	0	0	0	0	32.6
CCOC(=O)C1=CNS(=O)(=O)NC1c1ccc(C[C@H](NC(=O)CNC(=O)CCc2ccccc2)C(N)=O)cc1 (stereo partly drawn)	-	-	-	0	-	-	-	-	-
C=CCN1C(=O)C2C(C(=O)NC3CCCC3)C3(C)C=CC2(O3)C1C(=O)NC1CCCC1 (stereo not drawn)	0	0	0	0	0	-	-	-	-
CCSc1ccc2nnc(-c3ccc(F)cc3)n2n1	0	0	14	0	0	0	0	0	24
CCN1CCN(c2cc3c(nn2)Oc2ccccc2N3C)CC1	0	0	13	0	0	0	0	0	25
Cc1onc(-c2ccccc2)c1CNC(=O)Nc1ccccc1	0	0	0	0	0	-	-	-	-
CCCc1cc(NCCCN(C)C)n2c(nc3ccccc32)c1C#N	0	0	20.6	0	0	0	0	2.0	35.1
O=C(c1ccccc1)N1CCCCC(Cl)C1=O (stereo not drawn)	0	0	0	0	0	-	-	-	-
CN1CCN(c2ccc(NC(=O)N3CCc4ccccc43)cc2)CC1	0	0	28	0	0	0	0	0	40
CCN(CC)CCCNC(=O)c1cc2c(=O)n(C)c3ccccc3c2n1C	0	0	22.1	0	0	0	0	0	30.5
Cc1ccnc(SCc2cc(=O)c(OC(=O)c3cccs3)co2)n1	0	0	0	0	0	-	-	-	-
CCCCn1c2ccc(C)cc2c2nnc(SCCN3CCCCC3)nc21	0	0	22	0	0	0	0	0	33
CCOC(=O)c1cc2c(=O)n3cccc(C)c3nc2n(CCOC)c1=NC(=O)c1ccncc1	-	-	0	-	0	-	-	-	-
Cc1ccc(C2=NN(C(=O)CCC(=O)O)C(c3cn(-c4ccccc4)nc3-c3ccc(C)cc3)C2)cc1 (stereo not drawn)	0	0	0	0	0	-	-	-	-
CC(=O)Nc1cccc(Oc2nc(C(F)(F)F)nc3ccccc23)c1	0	0	14	0	0	0	0	0	26
COc1cc(OC)cc(C(=O)NC(=S)Nc2ccc3c4c(cccc24)CC3)c1	0	0	0	0	0	-	-	-	-
CCN(CC)CCSc1nnc2c3cc(F)ccc3n(Cc3ccccc3)c2n1	0	0	22.8	0	0	0	0	0	37.0
Cc1ccc(S(=O)(=O)N2CCCCC2)cc1NC(=O)c1ccc2c(c1)OCO2	0	0	0	0	0	-	-	-	-

From PubChem BioAssay
